pEC50, pKi: −log10 of the molar value. Like-named read-outs stand apart in the source and are kept apart here.
Experiments:
δ-opioid receptor (DOR) [1] = target: T1, δ-opioid receptor (DOR) (Rattus norvegicus, UniProt P33533); experiment: Agonist stimulation of [35S]GTPγS binding, C6-DOR membranes; assay type: biochemical; conditions: dns: does not stimulate; for EC50 DOR: [35S]GTPγS binding, mean (S.E.M.), n=3; for % stimulation DOR: percent maximal stimulation relative to DPDPE at 10 µM
In short: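 C6 rat glioma cells stably expressing rat DOR; membranes (10–20 µg protein) incubated 1 h at 25°C in 50 mM Tris-HCl, 100 mM NaCl, 5 mM MgCl2, pH 7.4, with 0.1 nM [35S]GTPγS, 30 µM GDP and varying test compound.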

κ-opioid receptor (KOR) [2] = target: T2, κ-opioid receptor (KOR) (Homo sapiens, UniProt P41145); experiment: Agonist stimulation of [35S]GTPγS binding, CHO-KOR membranes; assay type: biochemical; conditions: for EC50 KOR: [35S]GTPγS binding, mean (S.E.M.), n=3 (footnote d: n=2), dns: does not stimulate
C57BL/6 mice = experiment: Mouse warm water tail withdrawal; assay type: in vivo; conditions: 10 mg/kg ip
Plasma stability testing = assay type: in vitro ADME; conditions: in plasma after 30 min
DOR = DOR (Rattus norvegicus, UniProt P33533); experiment: Antagonism of the DOR agonist DPDPE; assay type: biochemical
δ-opioid receptor (DOR) [3] = target: T1, δ-opioid receptor (DOR); conditions: [35S]GTPγS binding; dns: does not stimulate; previously published, ref [1]; cited from earlier work
κ-opioid receptor (KOR) [4] = target: T2, κ-opioid receptor (KOR); conditions: [35S]GTPγS binding; dns: does not stimulate; previously published, ref [1]; cited from earlier work
µ-opioid receptor (MOR) [5] = target: T3, µ-opioid receptor (MOR) (Rattus norvegicus, UniProt P33535); conditions: relative to DAMGO at 10 µM; previously published, ref [1]; cited from earlier work
µ-opioid receptor (MOR) [6] = target: T3, µ-opioid receptor (MOR); experiment: Agonist stimulation of [35S]GTPγS binding, C6-MOR membranes; assay type: biochemical; conditions: dns: does not stimulate
In short: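 C6 rat glioma cells stably expressing rat MOR were grown in DMEM/10% FBS. Membranes (10–20 µg protein) were incubated 1 h at 25 °C in 50 mM Tris-HCl, 100 mM NaCl, 5 mM MgCl2, pH 7.4, with 0.1 nM [35S]GTPγS, 30 µM GDP and varying compound concentrations. Samples were GF/C-filtered and scintillation-counted. Stimulation was expressed relative to 10 µM DAMGO.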

µ-opioid receptor (MOR) [7] = target: T3, µ-opioid receptor (MOR); experiment: [3H]diprenorphine competitive displacement binding, C6-MOR membranes

T2 sequence (P41145 whole entry): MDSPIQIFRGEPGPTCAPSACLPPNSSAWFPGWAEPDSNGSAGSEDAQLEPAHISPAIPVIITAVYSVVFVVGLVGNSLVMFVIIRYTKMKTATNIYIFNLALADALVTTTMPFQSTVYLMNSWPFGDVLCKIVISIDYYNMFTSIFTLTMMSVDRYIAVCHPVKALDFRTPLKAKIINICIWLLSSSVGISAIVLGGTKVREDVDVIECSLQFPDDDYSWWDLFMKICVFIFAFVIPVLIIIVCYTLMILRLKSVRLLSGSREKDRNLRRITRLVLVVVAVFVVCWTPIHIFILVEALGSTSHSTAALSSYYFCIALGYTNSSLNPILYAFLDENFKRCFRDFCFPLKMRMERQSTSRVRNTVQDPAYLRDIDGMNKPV
T3 sequence (P33535 whole entry): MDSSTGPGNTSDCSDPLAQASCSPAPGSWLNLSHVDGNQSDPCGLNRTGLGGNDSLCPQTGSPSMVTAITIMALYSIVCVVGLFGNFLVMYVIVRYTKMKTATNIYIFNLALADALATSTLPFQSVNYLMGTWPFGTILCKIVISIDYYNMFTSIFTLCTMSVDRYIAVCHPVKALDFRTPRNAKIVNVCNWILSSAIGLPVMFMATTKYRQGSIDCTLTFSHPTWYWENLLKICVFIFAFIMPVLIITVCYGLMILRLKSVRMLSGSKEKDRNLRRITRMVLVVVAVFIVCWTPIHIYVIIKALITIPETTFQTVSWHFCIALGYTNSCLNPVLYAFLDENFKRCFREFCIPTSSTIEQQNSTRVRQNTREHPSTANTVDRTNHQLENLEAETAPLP
T1 sequence (P33533 whole entry): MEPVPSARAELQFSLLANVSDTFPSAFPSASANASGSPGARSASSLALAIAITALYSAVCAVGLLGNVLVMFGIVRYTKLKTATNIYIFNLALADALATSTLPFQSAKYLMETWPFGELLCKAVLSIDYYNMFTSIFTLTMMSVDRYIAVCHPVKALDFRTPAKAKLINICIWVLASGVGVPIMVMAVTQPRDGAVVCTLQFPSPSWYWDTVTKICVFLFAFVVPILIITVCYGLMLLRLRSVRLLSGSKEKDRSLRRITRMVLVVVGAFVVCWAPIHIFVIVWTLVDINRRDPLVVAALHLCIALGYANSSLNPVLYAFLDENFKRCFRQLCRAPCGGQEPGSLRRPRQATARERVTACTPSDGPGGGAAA
Sequence of DOR (P33533 whole entry): as above

CC(=O)N1CC[C@@H](NC(=O)[C@@H](N)Cc2c(C)cc(O)cc2C)c2cc(CC3CCc4ccccc43)ccc21 (mixture of isomers) [14g, (S)-N-((R)-1-Acetyl-6-(((R/S)-2,3-dihydro-1H–inden-1-yl)methyl)-1,2,3,4-tetrahydroquinolin-4-yl)-2-amino-3-(4-hydroxy-2,6-dimethylphenyl)propanamide]
EC50 DOR (δ-opioid receptor (DOR) [1]): dns
% stimulation DOR (δ-opioid receptor (DOR) [1]): dns
pEC50 (κ-opioid receptor (KOR) [2]): < 6.00

Cc1cc(O)cc(C)c1C[C@H](N)C(=O)N[C@@H]1CCNc2ccc(CC3CCc4ccccc43)cc21 (mixture of isomers) [14h, (S)-2-Amino-N-((R)-6-(((R/S)-2,3-dihydro-1H–inden-1-yl)methyl)-1,2,3,4-tetrahydroquinolin-4-yl)-3-(4-hydroxy-2,6-dimethylphenyl)propanamide]
EC50 DOR (δ-opioid receptor (DOR) [1]): dns
% stimulation DOR (δ-opioid receptor (DOR) [1]): dns

CC(=O)N1CC[C@@H](NC(=O)[C@@H](N)Cc2c(C)cc(O)cc2C)c2cc(Cc3ccc4ccccc4c3)ccc21 [14a, (S)-N-((R)-1-Acetyl-6-(naphthalen-2-ylmethyl)-1,2,3,4-tetrahydroquinolin-4-yl)-2-amino-3-(4-hydroxy-2,6-dimethylphenyl)propanamide]
EC50 DOR (δ-opioid receptor (DOR) [1]): dns
% stimulation DOR (δ-opioid receptor (DOR) [1]): dns
duration of maximal antinociception (C57BL/6 mice; mouse WWTW time course): approximately 200 min
duration of action compared to 14i (C57BL/6 mice; mouse WWTW, relative to original lead 14i): greater than 3 times
EC50 KOR (κ-opioid receptor (KOR) [2]): dns ^d
plasma stability (Plasma stability testing): fully stable
Kb (DOR): 1.98 nM

Cc1cc(O)cc(C)c1C[C@H](N)C(=O)N[C@@H]1CCNc2ccc(CC3CCCCC3)cc21 [14b, (S)-2-Amino-N-((R)-6-(cyclohexylmethyl)-1,2,3,4-tetrahydroquinolin-4-yl)-3-(4-hydroxy-2,6-dimethylphenyl)propanamide]
EC50 DOR (δ-opioid receptor (DOR) [1]): dns
% stimulation DOR (δ-opioid receptor (DOR) [1]): dns

CC(=O)N1CC[C@@H](NC(=O)[C@@H](N)Cc2c(C)cc(O)cc2C)c2cc(CC3CCCCC3)ccc21 [14c, (S)-N-((R)-1-Acetyl-6-(cyclohexylmethyl)-1,2,3,4-tetrahydroquinolin-4-yl)-2-amino-3-(4-hydroxy-2,6-dimethylphenyl)propanamide]
% stimulation DOR (δ-opioid receptor (DOR) [1]): 26 (5) %

CC(=O)N1CC[C@@H](NC(=O)[C@@H](N)Cc2c(C)cc(O)cc2C)c2cc(Cc3cccc4ccccc34)ccc21 [14d, (S)-N-((R)-1-Acetyl-6-(naphthalen-1-ylmethyl)-1,2,3,4-tetrahydroquinolin-4-yl)-2-amino-3-(4-hydroxy-2,6-dimethylphenyl)propanamide]
EC50 DOR (δ-opioid receptor (DOR) [1]): dns
% stimulation DOR (δ-opioid receptor (DOR) [1]): dns
EC50 KOR (κ-opioid receptor (KOR) [2]): dns ^d
plasma stability (Plasma stability testing): fully stable
Kb (DOR): 27.5 nM

CC(=O)N1CC[C@@H](NC(=O)[C@@H](N)Cc2c(C)cc(O)cc2C)c2cc(Cc3ccccc3)ccc21 [14e, (S)-N-((R)-1-Acetyl-6-benzyl-1,2,3,4-tetrahydroquinolin-4-yl)-2-amino-3-(4-hydroxy-2,6-dimethylphenyl)propanamide]
% stimulation DOR (δ-opioid receptor (DOR) [1]): 26 (3) %

CC(=O)N1CC[C@@H](NC(=O)[C@@H](N)Cc2c(C)cc(O)cc2C)c2cc(CC3Cc4ccccc4C3)ccc21 [14f, (S)-N-((R)-1-Acetyl-6-((2,3-dihydro-1H–inden-2-yl)methyl)-1,2,3,4-tetrahydroquinolin-4-yl)-2-amino-3-(4-hydroxy-2,6-dimethylphenyl)propanamide]
EC50 DOR (δ-opioid receptor (DOR) [1]): dns
% stimulation DOR (δ-opioid receptor (DOR) [1]): dns

Cc1cc(O)cc(C)c1C[C@H](N)C(=O)N[C@@H]1CCNc2ccc(Cc3ccc4ccccc4c3)cc21 [14j, (S)-2-Amino-3-(4-hydroxy-2,6-dimethylphenyl)-N-((R)-6-(naphthalen-2-ylmethyl)-1,2,3,4-tetrahydroquinolin-4-yl)propanamide]
EC50 DOR (δ-opioid receptor (DOR) [3]): dns
EC50 KOR (κ-opioid receptor (KOR) [4]): dns
% stimulation MOR (µ-opioid receptor (MOR) [5]): 96 (3) %

Cc1cc(O)cc(C)c1C[C@H](N)C(=O)N[C@@H]1CCNc2ccc(Cc3cccc4ccccc34)cc21 [14k, (S)-2-Amino-3-(4-hydroxy-2,6-dimethylphenyl)-N-((R)-6-(naphthalen-1-ylmethyl)-1,2,3,4-tetrahydroquinolin-4-yl)propanamide]
EC50 KOR (κ-opioid receptor (KOR) [4]): dns
% stimulation MOR (µ-opioid receptor (MOR) [5]): 93 (5) %

Cc1cc(O)cc(C)c1C[C@H](N)C(=O)N[C@@H]1CCNc2ccc(CC3Cc4ccccc4C3)cc21 [14l, (S)-2-Amino-N-((R)-6-((2,3-dihydro-1H–inden-2-yl)methyl)-1,2,3,4-tetrahydroquinolin-4-yl)-3-(4-hydroxy-2,6-dimethylphenyl)propanamide]
% stimulation MOR (µ-opioid receptor (MOR) [5]): 86 (1) %

Cc1cc(O)cc(C)c1C[C@H](N)C(=O)N[C@@H]1CCCc2ccc(Cc3ccccc3)cc21 [14m, (S)-2-Amino-N-((R)-7-benzyl-1,2,3,4-tetrahydronaphthalen-1-yl)-3-(4-hydroxy-2,6-dimethylphenyl) propanamide]
EC50 DOR (δ-opioid receptor (DOR) [1]): dns
% stimulation DOR (δ-opioid receptor (DOR) [1]): dns
EC50 KOR (κ-opioid receptor (KOR) [2]): dns

Cc1cc(O)cc(C)c1C[C@H](N)C(=O)N[C@@H]1CCCc2ccc(CC3CCCCC3)cc21 [14n, (S)-2-Amino-N-((R)-7-(cyclohexylmethyl)-1,2,3,4-tetrahydronaphthalen-1-yl)-3-(4-hydroxy-2,6-dimethylphenyl)propanamide]
EC50 MOR (µ-opioid receptor (MOR) [6]; [35S]GTPγS binding, mean (S.E.M.), n=3): dns
% stimulation MOR (µ-opioid receptor (MOR) [6]; percent maximal stimulation relative to DAMGO at 10 µM): dns
pKi (µ-opioid receptor (MOR) [7]): 9.92
EC50 DOR (δ-opioid receptor (DOR) [1]): dns
% stimulation DOR (δ-opioid receptor (DOR) [1]): dns

Cc1cc(O)cc(C)c1C[C@H](N)C(=O)N[C@@H]1CCCc2ccc(Cc3ccc4ccccc4c3)cc21 [14o, (S)-2-Amino-3-(4-hydroxy-2,6-dimethylphenyl)-N-((R)-7-(naphthalen-2-ylmethyl)-1,2,3,4-tetrahydronaphthalen-1-yl)propanamide]
EC50 DOR (δ-opioid receptor (DOR) [1]): dns
% stimulation DOR (δ-opioid receptor (DOR) [1]): dns
EC50 KOR (κ-opioid receptor (KOR) [2]): dns

Cc1cc(O)cc(C)c1C[C@H](N)C(=O)N[C@@H]1CCCc2ccc(Cc3cccc4ccccc34)cc21 [14p, (S)-2-Amino-3-(4-hydroxy-2,6-dimethylphenyl)-N-((R)-7-(naphthalen-1-ylmethyl)-1,2,3,4-tetrahydronaphthalen-1-yl)propanamide]
EC50 DOR (δ-opioid receptor (DOR) [1]): dns
% stimulation DOR (δ-opioid receptor (DOR) [1]): dns
EC50 KOR (κ-opioid receptor (KOR) [2]): dns ^d

From paper PMC4772774 (Journal of medicinal chemistry, 2015)
